From ChEMBL document CHEMBL4145604, “Jizanpeptins, Cyanobacterial Protease Inhibitors from a Symploca sp. Cyanobacterium Collected in the Red Sea” (J Nat Prod, 2018) come the findings set out here.

Calls of active or inactive are those of the source. The rule behind the calls is not given here. *1 amine or outer side, *2 acyl side, *3 side chain or, on linkers, in order; H or OH if unused. Where a SMILES comes first, the peptide text is derived from it. Bridges are numbered along the chain shown (N, C = ends). [ ]: non-standard residue; d: D form. The star is where a group is joined. Ahp(3S,6R)alloIle = CC[C@@H](C)[C@@H](C(=O)[*:2])N1C(=O)[C@@H](N[*:1])CC[C@H]1O; Propanoyl(2R-OMe,3-OSO3H) = CO[C@H](COS(=O)(=O)O)C(=O)*; NMeTyr(3-Br,OMe) = CN[C@@H](Cc1ccc(OC)c(Br)c1)C(=O)O; Cit = NC(=O)NCCC[C@H](N)C(=O)O; Butyryl = CCCC(=O)* Bounds are passed on as bounds.

Experiment [1] has as its target Trypsin (Homo sapiens, UniProt P07477+P07478+P35030). The experiment is described as follows: Inhibition of trypsin (unknown origin) assessed as reduction in conversion of N-benzoyl-L-arginine ethyl ester hydrochloride to N-benzoyl-L-arginine incubated for 5 mins measured for 30 secs by spectrophotometric method. Type of experiment: protein assay.
Experiment [2] is described as follows: (§1) Inhibition of chymotrypsin (unknown origin) assessed as reduction in conversion of N-benzoyl-L-tyrosine ethyl ester to N-benzoyl-L-tyrosine incubated for 3 mins measured for 30 secs by spectrophotometric method. On the set-up: species or system Homo sapiens.
Experiment [3] is filed under the species Homo sapiens. The experiment is described as follows: Selectivity ratio of IC50 for chymotrypsin (unknown origin) to IC50 for trypsin (unknown origin).
In experiment [4] the test system is NCI-H460. Put plainly: Antiproliferative activity against human NCI-H460 cells up to 3 uM after 72 hrs by MTT assay. Type of experiment: functional, cell-based. A digest of the protocol: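 NCI-H460 cells exposed for 72 h to 30 nM–3 μM compound from DMSO stocks, final DMSO 0.1%; apratoxin A (30 nM) positive control; MTT viability end-point, vehicle-treated cells set as 100%.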

Experiment [5] relates to HeLa. Put plainly: Antiproliferative activity against human HeLa cells up to 3 uM after 72 hrs by MTT assay. The format is functional, cell-based.
The species entered for experiment [6] is Homo sapiens. Described as §1.

As for `CC[C@@H](C)[C@H]1C(=O)N(C)[C@@H](Cc2ccc(OC)c(Br)c2)C(=O)N[C@@H]([C@@H](C)CC)C(=O)O[C@H](C)[C@H](NC(=O)[C@@H](NC(=O)[C@@H](COS(=O)(=O)O)OC)[C@@H](C)CC)C(=O)N[C@@H](CCCCN)C(=O)N[C@H]2CC[C@@H](O)N1C2=O` ({Propanoyl(2R-OMe,3-OSO3H)}-ITK[Ahp(3S,6R)alloIle][NMeTyr(3-Br,OMe)]I; ester 2-C), the IC50 (commonly the concentration that inhibits the measured activity by half) in experiment [1] is 1000 nM; in experiment [2] it was greater than 10000 nM. Also, the Ratio IC50 in experiment [3] is 10 to 66. The result in experiment [4] and in experiment [5] was inactive.

Take `CC[C@@H](C)[C@H]1C(=O)N(C)[C@@H](Cc2ccc(OC)c(Br)c2)C(=O)N[C@@H]([C@@H](C)CC)C(=O)O[C@H](C)[C@H](NC(=O)[C@H](NC(=O)[C@@H](COS(=O)(=O)O)OC)C(C)C)C(=O)N[C@@H](CCCCN)C(=O)N[C@H]2CC[C@@H](O)N1C2=O`: the IC50 is 190 nM in experiment [1] and greater than 10000 nM in experiment [2]. For the same compound, the Ratio IC50 in experiment [3] fell in the range of 10 to 66. The outcome in experiment [4] and in experiment [5] was inactive.

In the case of `CC[C@@H](C)[C@H]1C(=O)N(C)[C@@H](Cc2ccc(OC)c(Br)c2)C(=O)N[C@@H]([C@@H](C)CC)C(=O)O[C@H](C)[C@H](NC(=O)[C@@H](NC(=O)[C@@H](COS(=O)(=O)O)OC)C(C)C)C(=O)N[C@@H](CCCCN)C(=O)N[C@H]2CC[C@@H](O)N1C2=O`, the concentration for half-maximal inhibition (IC50) in experiment [1] was 72 nM; in experiment [2], 1400 nM. The Ratio IC50 in experiment [3] stood at 19. For the same compound, the result in experiment [4] and in experiment [5] was inactive.

With `CC[C@@H](C)[C@H]1C(=O)N(C)[C@@H](Cc2ccc(OC)c(Br)c2)C(=O)N[C@@H]([C@@H](C)CC)C(=O)O[C@H](C)[C@H](NC(=O)[C@H](NC(=O)[C@H](O)COS(=O)(=O)O)C(C)C)C(=O)N[C@@H](CCCCN)C(=O)N[C@H]2CC[C@@H](O)N1C2=O`, the IC50 in experiment [1] was 160 nM; in experiment [2] it was greater than 10000 nM. For the same compound, the Ratio IC50 in experiment [3] fell in the range of 10 to 66. Moreover, the outcome in experiment [4] and in experiment [5] was inactive.

In the case of `CC[C@@H](C)[C@H]1C(=O)N(C)[C@@H](Cc2ccc(OC)c(Br)c2)C(=O)N[C@@H]([C@@H](C)CC)C(=O)O[C@H](C)[C@H](NC(=O)[C@H](NC(=O)[C@@H](COS(=O)(=O)O)OC)C(C)C)C(=O)N[C@@H](CCCNC(=N)N)C(=O)N[C@H]2CC[C@@H](O)N1C2=O`, the IC50 in experiment [1] is 150 nM; in experiment [2], greater than 10000 nM. Besides, the Ratio IC50 in experiment [3] lay within 10 to 66. The result in experiment [4] and in experiment [5] was inactive.

Turning to `CCCC(=O)N[C@H](CCC(N)=O)C(=O)N[C@@H]1C(=O)N[C@@H](CCCNC(N)=O)C(=O)N[C@H]2CC[C@@H](O)N(C2=O)[C@@H]([C@H](C)CC)C(=O)N(C)[C@@H](Cc2ccc(OC)c(Br)c2)C(=O)N[C@@H](C(C)C)C(=O)O[C@@H]1C` (Butyryl-[dQ]T[Cit][Ahp(3S,6R)alloIle][NMeTyr(3-Br,OMe)]V; ester 2-C), the inhibition result in experiment [1] and in experiment [6] was “Active” throughout. Also, in experiment [4], the outcome was Active.
